# In ChEMBL document CHEMBL3124904, “Second-generation derivatives of the eukaryotic translation initiation inhibitor pateamine A targeting eIF4A as potential anticancer agents” (Bioorg Med Chem, 2014):
# Key:
# [1] = Half life in RPMI media at 10 uM by HPLC analysis; format: physicochemical
# Outline: (§1)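 Compound added from DMSO stock to pre-heated RPMI 1640 (1.8 mL) plus 0.2 mL human AB male serum or FBS, or to 2 mL RPMI alone, at final 1 or 10 μM. Samples analysed by HPLC at pH 9.5 (formic acid/ammonia in acetonitrile/water), with conversion taken from the substrate/internal standard peak ratio. Run in triplicate; half-lives ± SD.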
# [2] = Half life in RPMI media at 1 uM by HPLC analysis in presence of fetal bovine serum; format: ADME; details: cattle; outline: as §1
# HeLa = assay: Antiproliferative activity against human HeLa cells assessed as DNA synthesis level after 24 hrs by thymidine incorporation assay; format: functional, cell-based
# Outline: (§2)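 Cells kept at 37 °C, 5% CO2 with penicillin-streptomycin and 10% FBS. Adherent lines seeded at 2000 cells/well and left to recover overnight; Jurkat seeded at 5000 cells/well with no recovery period. Compound added in DMSO (0.1% final, vehicle-only control) at 0.001–100 nM over 10 wells. DNA synthesis read out after 24 h. Mean IC50 from at least 3 independent assays.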
# [3] = biological target: T1, DNA polymerase alpha catalytic subunit (Homo sapiens, UniProt P09884); assay: Inhibition of DNA polymerase-alpha (unknown origin) assessed as incorporation of Br(d)UTP by colorimetric analysis
# T1 sequence (P09884 whole entry): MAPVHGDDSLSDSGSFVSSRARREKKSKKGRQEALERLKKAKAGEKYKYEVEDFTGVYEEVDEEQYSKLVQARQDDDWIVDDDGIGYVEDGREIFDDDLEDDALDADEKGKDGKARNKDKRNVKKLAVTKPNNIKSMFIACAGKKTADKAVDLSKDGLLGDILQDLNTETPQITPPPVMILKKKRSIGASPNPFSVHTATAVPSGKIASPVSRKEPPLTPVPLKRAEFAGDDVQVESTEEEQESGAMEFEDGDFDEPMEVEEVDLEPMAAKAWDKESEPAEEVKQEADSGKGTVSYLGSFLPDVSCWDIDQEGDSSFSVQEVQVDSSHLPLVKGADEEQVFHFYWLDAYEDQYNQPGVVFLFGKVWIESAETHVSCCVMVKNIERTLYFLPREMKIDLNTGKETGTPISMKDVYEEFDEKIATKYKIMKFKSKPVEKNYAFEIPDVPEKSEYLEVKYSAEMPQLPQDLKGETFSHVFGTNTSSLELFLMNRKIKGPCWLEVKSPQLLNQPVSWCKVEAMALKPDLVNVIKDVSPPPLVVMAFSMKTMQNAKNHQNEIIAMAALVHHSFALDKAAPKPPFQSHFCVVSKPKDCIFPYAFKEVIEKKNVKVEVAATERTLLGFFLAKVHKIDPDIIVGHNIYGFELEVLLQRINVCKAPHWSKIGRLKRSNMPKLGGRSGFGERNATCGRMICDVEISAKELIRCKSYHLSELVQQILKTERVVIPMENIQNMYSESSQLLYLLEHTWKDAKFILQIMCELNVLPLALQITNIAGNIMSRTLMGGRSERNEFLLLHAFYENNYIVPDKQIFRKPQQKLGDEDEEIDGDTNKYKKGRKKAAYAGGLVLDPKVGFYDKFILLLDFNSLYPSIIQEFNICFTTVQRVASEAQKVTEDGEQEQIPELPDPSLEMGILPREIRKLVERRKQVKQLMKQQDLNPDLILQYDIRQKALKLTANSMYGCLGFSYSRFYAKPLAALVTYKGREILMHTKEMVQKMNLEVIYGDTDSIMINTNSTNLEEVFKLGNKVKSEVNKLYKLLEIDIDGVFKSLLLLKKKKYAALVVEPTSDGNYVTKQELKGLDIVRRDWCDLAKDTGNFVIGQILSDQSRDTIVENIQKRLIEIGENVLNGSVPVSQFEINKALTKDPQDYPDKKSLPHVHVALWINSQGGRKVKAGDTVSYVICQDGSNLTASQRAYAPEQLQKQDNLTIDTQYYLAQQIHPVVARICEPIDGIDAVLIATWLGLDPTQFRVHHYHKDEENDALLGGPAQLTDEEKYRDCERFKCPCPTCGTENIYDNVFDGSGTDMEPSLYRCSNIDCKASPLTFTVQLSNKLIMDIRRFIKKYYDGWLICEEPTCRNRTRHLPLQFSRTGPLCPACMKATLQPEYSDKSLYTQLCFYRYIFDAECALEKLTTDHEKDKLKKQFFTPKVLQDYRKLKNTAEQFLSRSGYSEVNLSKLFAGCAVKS
# [4] = Half life in RPMI media at 10 uM by HPLC analysis in presence of fetal bovine serum; format: ADME; details: cattle; outline: as §1
# [5] = Antiproliferative activity against human Jurkat T cells assessed as DNA synthesis level after 24 hrs by thymidine incorporation assay; format: functional, cell-based; outline: as §2
# Jurkat = assay: Immunosuppressive activity in human Jurkat T cells assessed as inhibition of IL-2 transcription; format: functional, cell-based
# SK-MEL-2 = assay: Selectivity ratio of IC50 for human SK-MEL-2 cells in presence of 5% FBS to IC50 for human SK-MEL-2 cells in presence of 10% FBS; format: functional
# HaCaT = assay: Antiproliferative activity against human HaCaT cells assessed as DNA synthesis level after 24 hrs by thymidine incorporation assay; format: functional, cell-based; outline: as §2
# [6] = Dissociation constant, pKa of the compound; format: physicochemical
# [7] = Selectivity ratio of IC50 for MEF to IC50 for human HeLa cells; format: cell-based; details: mouse (MEF) and human (HeLa cells), read-out: Ratio IC50
# [8] = Selectivity ratio of IC50 for MEF to IC50 for human SK-MEL-2 cells; format: cell-based; details: mouse (MEF) and human (SK-MEL-2 cells), MEF and SK-MEL-2 cells; read-out: Ratio IC50
# [9] = Binding affinity to eIF4A1/2 in rabbit reticulocyte lysate assessed as inhibition of cap-dependent translation after 1.5 hrs by dual luciferase reporter gene assay; design: species or system Oryctolagus cuniculus
# Outline: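 Capped bicistronic reporter mRNA: cap-dependent firefly luciferase first cistron, HCV IRES-driven Renilla second cistron. Transcribed in vitro with SP6 from the BamHI-linearised plasmid. 200 ng RNA translated in rabbit reticulocyte lysate with 70 mM KCl, 2 mM DTT, RNasin and compound in DMSO (5% v/v final), 30 °C for 1.5 h. Dual luciferase readout. Duplicates, 4 independent assays, mean IC50 by curve fit.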
# [10] = Antiproliferative activity against human Jurkat T cells after 72 hrs by MTT assay; format: functional, cell-based
# Outline: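 HeLa and SK-MEL2 grown in DMEM, Jurkat in RPMI 1640, each with 10% FBS and penicillin-streptomycin, at 37 °C and 5% CO2. Adherent cells seeded at 2000/well and left to recover overnight; Jurkat seeded at 5000/well with no recovery. Compound added in DMSO (0.1% final), then 72 h incubation and MTT readout.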
# [11] = Half life in RPMI media at 1 uM by HPLC analysis in presence of human blood serum; format: ADME; outline: as §1
# RKO = assay: Antiproliferative activity against human RKO cells assessed as DNA synthesis level after 24 hrs by thymidine incorporation assay; format: functional, cell-based; outline: as §2
compound,measurement,setting,value
CC(/C=C/C(C)=C/[C@@H]1Cc2nc(cs2)CCCCC(=O)O[C@@H](C)C/C(C)=C/C=C\C(=O)O1)=C\CN(C)C,t1/2,[1],3.25 h
same,t1/2,[2],19.9 h
same,IC50,HeLa,4.5 nM
same,IC50,[3],3000 nM
same,t1/2,[4],12.5 h
same,IC50,[5],3 nM
same,IC50,Jurkat,0.81 nM
same,Ratio IC50,SK-MEL-2,2
same,IC50,HaCaT,0.9 nM
same,pKa,[6],11
same,selectivity ratio,[7],5
same,selectivity ratio,[8],5
same,IC50,[9],21.5 nM
same,IC50,[10],11 nM
same,t1/2,[11],24 h
same,IC50,RKO,1.2 nM
